MT stabilize HCS – microtubule stabilizers in HeLa cells; actives 0.83% (n = 200,000); AID 2205; % tubulin-high responders, % at 10 µM; HeLa tubulin immunostaining HCS, 24 h; share of cells brighter than vehicle mean+2SD;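 active = plate Z-score above 3 for both tubulin-high and condensed-nucleus cell shares, with cell loss under 80%, at 10 µM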;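 also: anti alpha tubulin signal scored within the nucleus-defined area of each cell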
STAT3 inh-1 – STAT3 signaling inhibition. inhibition, % at 5.5 µM. AID 862. U3A cells, IL-6 STAT3-luciferase reporter, luminescence; host cell line lacks STAT1. actives 0.89% (n = 190,000);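 active = inhibition above the mean inhibition across all screened compounds plus 3 SD, cut at about 44% in these data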
STAT1 inh – inhibitors of IFN-gamma induced STAT1 signaling; NIH 3T3 STAT1-luciferase reporter, luminescence; inhibition, % at 5.5 µM; actives 0.35% (n = 200,000); AID 920;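 active = inhibition above a set limit, the mean inhibition across all tested compounds plus 3 SD, cut at about 34% in these data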
b-catenin transl – beta-catenin nuclear translocation modulation; nuclear translocation activity, % at 5 µM; HeLa beta-catenin nuclear translocation, immunofluorescence imaging; actives 0.3% (n = 190,000);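 active = nuclear translocation activity above 50% at 5 µM, with a well cell count of 50 or more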;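 also: per-cell ratio of nuclear to cytoplasmic median beta-catenin stain intensity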
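Test system: human HeLa cells, native beta-catenin. Compound dosing: 5 µM primary single dose, 0.1% DMSO, 0.02–20 µM confirmation series. Incubation: compound exposure 24 h at 37°C. Detection: beta-catenin immunostaining with DAPI counterstain, 20x imaging, 6 fields/well. Read-out basis: Nuclear/cytoplasmic beta-catenin signal ratio, % activation.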
STAT3 act-1 – increases IL-6 driven STAT3 reporter signal; U3A cells, IL-6 STAT3-luciferase reporter, luminescence; 100% = signal with IL-6 EC80 alone; activation (% of control), % at 5.6 µM; actives 0.91% (n = 190,000); AID 871;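 active = activation above the screen-wide mean of compound activation plus 3 SD, cut at about 130% in these data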
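Test system: Human STAT1-deficient U3A cells with stable STAT3-luciferase reporter | Also added: Interleukin-6, 33 ng/mL | Timing: Compound pre-incubation 1 h before IL-6, then 6 h stimulation at 37 °C | Technique: Luciferase reporter luminescence | Read-out: Percent of IL-6-only median luminescence | Benchmarks: IL-6-only wells as 100% reference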
STAT3 inh-2 – confirmation of STAT3 signaling inhibitors. U3A cells, IL-6 STAT3 luciferase reporter, luminescence; cell line lacks STAT1. shares compounds with STAT3 inh-1. inhibition, % at 5.7 µM. AID 1265. actives 45% (n = 1,200);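 active = inhibition above the hit cutoff computed for the primary STAT3 screen, cut at about 44% in these data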
NFkB inh 2 – inhibits NF-kappaB, counter-screen to STAT3 inhibitors; shares compounds with STAT3 inh-1; HEK293T NF-kB luciferase reporter, TNF-alpha induced; inhibition, % at 5.7 µM; actives 36% (n = 1,200);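 active = inhibition above the mean of solvent-only control wells plus 3 SD, cutoff set per campaign, cut at about 13% in these data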
STAT1 inh STAT3c – STAT1 inhibition in STAT3 inhibitor counter-screen; shares compounds with STAT3 inh-1; NIH 3T3 STAT1-luciferase reporter, IFN-gamma induced, luminescence; inhibition, % at 5.7 µM; actives 27% (n = 1,200);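 active = inhibition above the mean plus 3 SD of solvent-only control wells, limit set per screening run, cut at about 16% in these data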
STAT3 act-2 – confirmation of STAT3 signaling activators | U3A STAT3-luciferase reporter, IL-6 potentiation, luminescence; U3A cells lack STAT1; 100 means same as IL-6 alone | potentiation (% of control), % at 5.7 µM | AID 1267 | actives 64% (n = 1,200) | shares compounds with STAT3 act-1;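 active = percent activation of the STAT3 luciferase reporter above a set limit taken from the earlier primary screen, cut at about 130% in these data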
NFkB act STAT3ct – activates NF-kappaB, counter-screen to STAT3 activators; actives 11% (n = 1,200); human cells, NF-kappaB reporter activation; shares compounds with STAT3 act-1; AID 1309; activation (% of control), % at 5.7 µM; in the data active = activation above about 120%;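 also: reporter induced by TNF-alpha stimulation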
STAT1 act – counter-screen for STAT3 activators: STAT1 activation. shares compounds with STAT3 act-1. NIH 3T3 STAT1-luciferase reporter, IFN-gamma, luminescence. activation (% of control), % at 5.7 µM. actives 13% (n = 1,200). AID 1318;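 active = activation above the solvent-only control well mean plus 3 SD, set per screening run, cut at about 120% in these data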
Each line names hits and unclear results; the compound was inactive in the other large screens (follow-up assays come after a bar, where shown). Most compounds without a hit are left out; they make up all but 2.4% or so of the library.

C=CCOc1ccn(C)c(=O)n1	none (no result: MT stabilize HCS, STAT3 inh-1, STAT1 inh, STAT3 act-1)
COc1cccc(C=Nc2ccc3c(c2)OCCO3)c1O	STAT3 inh-1 49 (no result: b-catenin transl) | STAT3 inh-2 inactive | NFkB inh 2 inactive | STAT1 inh STAT3c inactive
O=C(Nc1ccccn1)c1ccc2c(c1)OCCO2	STAT3 inh-1 51 | STAT3 inh-2 inactive | NFkB inh 2 inactive | STAT1 inh STAT3c inactive
c1csc(-c2nnc(-c3ccc(N4CCOCC4)cc3)o2)c1	STAT3 inh-1 59 | STAT3 inh-2 inactive | NFkB inh 2 inactive | STAT1 inh STAT3c inactive
O=C(N/N=C/c1ccc[nH]1)c1cc(-c2cccs2)nc2ccccc12	none
CCOC(=O)c1c(NC(=O)CSc2nc3cccnc3n2C)sc(C(C)=O)c1C	none
O=C1NN=C(CSc2n[nH]c(=S)s2)CS1	none
CN(C)c1ccc(/C=N/NC(=O)c2ccc(Cl)cc2)cc1	none (no result: b-catenin transl)
Cc1ccc(-c2nc(-c3ccccc3)no2)cc1	STAT3 inh-1 55 (no result: b-catenin transl) | STAT3 inh-2 inactive | NFkB inh 2 inactive | STAT1 inh STAT3c inactive
CCOC(=O)c1[nH]c2ccccc2c1NC(=S)Nc1cccc(C)c1	STAT3 act-1 163 | STAT3 act-2 155 | NFkB act STAT3ct inactive | STAT1 act inactive
CN=c1scc(-c2ccccc2Br)n1/N=C/c1ccc[nH]1	STAT3 inh-1 58 | STAT3 inh-2 inactive | NFkB inh 2 inactive | STAT1 inh STAT3c inactive
O=C(N/N=C/c1c[nH]c2ccccc12)c1cc(-c2ccccc2)n[nH]1	none
Nc1cc(C(F)(F)F)ccc1Nc1ccccc1	none
CCOc1ccccc1N1C(=O)CC(Sc2n[nH]c(-c3ccccc3)n2)C1=O (stereo unspecified)	none
CCOc1ccccc1C(=O)Nc1ccccc1C(N)=O	none
CC1Cc2ccccc2N1C(=O)CNCCCN(C)C (stereo unspecified)	none
O=C(N/N=C/c1c[nH]c2ccccc12)c1cc(-c2ccc(-c3ccccc3)cc2)n[nH]1	none
O=C(Nc1cccc(Cl)c1)Nc1ccccc1C(=O)O	none (no result: MT stabilize HCS, STAT3 inh-1, STAT1 inh, STAT3 act-1)
Cn1c(-c2ccc(N)cc2)nc2ccccc21	none
CCOC(=O)c1cc(NC(=O)Nc2ccccn2)c(C)nc1C	none
O=C(CN1CCOCC1)c1c[nH]c2ccccc12	none
Cc1ccc(C(c2nnnn2Cc2ccccc2)N2CCN(Cc3ccccc3)CC2)cc1 (stereo unspecified)	none
O=c1oc2cc(O)ccc2cc1-c1nc2c(s1)CCc1ccccc1-2	none
O=C(CCc1ccc(S(=O)(=O)N2CCOCC2)cc1)Nc1nc(COc2ccccc2)cs1	STAT3 inh-1 46 | STAT3 inh-2 inactive | NFkB inh 2 inactive | STAT1 inh STAT3c inactive
O=c1[nH]c(SCc2cccc(Cl)c2)nc2c1CCCC2	none
O=C(Nc1ccnc(-c2ccncc2)n1)C1CC1	none
CCOC(=O)c1cccc(NC(=O)CSc2nc3cccnc3n2C)c1	STAT3 inh-1 59 (no result: b-catenin transl) | STAT3 inh-2 inactive | NFkB inh 2 inactive | STAT1 inh STAT3c inactive
CCc1[nH]c(C(=O)O)c(C)c1C(=O)OC	none (no result: MT stabilize HCS, STAT3 inh-1, STAT1 inh, STAT3 act-1)
O=C1c2ccccc2C(=O)C1c1nccc2ccccc12	STAT3 inh-1 62 | STAT3 inh-2 inactive | NFkB inh 2 49 | STAT1 inh STAT3c inactive
C/C(=N/NC(=O)c1ccccn1)c1ccco1	STAT3 inh-1 44 | STAT3 inh-2 inactive | NFkB inh 2 inactive | STAT1 inh STAT3c inactive
Cc1ccc(-c2nnc(Cc3ccc([N+](=O)[O-])cc3)o2)cc1	none
COc1cc(S(=O)(=O)Nc2cccnc2)ccc1F	none
CCCn1c(/N=C/c2ccccc2O)nc2ccccc21	none
CCCCCCC1CCC(C(=O)N2CCOCC2)CC1 (stereo unspecified)	none
CCn1c2c(c(=N)c3c1CCC3)CCCC2	none (no result: MT stabilize HCS, STAT3 inh-1, STAT1 inh, STAT3 act-1)
O=C1C2C3c4ccccc4C(c4ccccc43)[C@@H]2c2nc3ccccc3n21 (stereo partly specified)	STAT3 inh-1 48 | STAT3 inh-2 57 | NFkB inh 2 inactive | STAT1 inh STAT3c inactive
Cc1ccsc1/C=N/Nc1nc(=O)[nH]nc1C	STAT3 inh-1 53 | STAT3 inh-2 inactive | NFkB inh 2 inactive | STAT1 inh STAT3c inactive
CCCCC(=O)NC(NC(=S)N1CCCCCC1)C(Cl)(Cl)Cl (stereo unspecified)	none
COC(=O)c1sc2ccccc2c1-n1cccc1C(=O)C(=O)Nc1ccc(F)cc1	none
CN(C(=O)CSc1nc2ccccc2s1)c1c(N)n(Cc2ccccc2)c(=O)[nH]c1=O	none
Cc1ccc(/C=C/c2nc3ccccc3[nH]2)o1	STAT3 inh-1 54 | STAT3 inh-2 inactive | NFkB inh 2 inactive | STAT1 inh STAT3c inactive
NC(=O)C1CCN(c2nc(-c3ccccc3)nc3ccccc23)CC1	none (no result: b-catenin transl)
CCOc1cc(C(=O)NCCCn2ccnc2)cc(OCC)c1OCC	none
Cc1ccn2cc(C(=O)Nc3ccc4c(c3)OCCO4)nc2c1	STAT3 inh-1 44 | STAT3 inh-2 inactive | NFkB inh 2 inactive | STAT1 inh STAT3c inactive
Nc1nc2ccccc2n1C(=O)c1ccccc1	STAT3 inh-1 67 | STAT3 inh-2 inactive | NFkB inh 2 inactive | STAT1 inh STAT3c inactive
Cc1ccc(S(=O)(=O)N(C)CCCC(=O)Nc2ccncc2)cc1	STAT3 inh-1 50 (no result: b-catenin transl) | STAT3 inh-2 inactive | NFkB inh 2 inactive | STAT1 inh STAT3c inactive
CCCCCCCCC[n+]1cccc2c3ccccc3ccc21	STAT3 inh-1 90 | STAT3 inh-2 89 | NFkB inh 2 57 | STAT1 inh STAT3c 33
CN=c1scc(-c2ccc(Br)cc2)n1C	none
O=C(Cn1cnc2scc(-c3ccccc3)c2c1=O)NCc1ccco1	none
CCOC(=O)c1oc2ccc(S(=O)(=O)n3nc(-c4ccccc4)cc3N)cc2c1C	STAT3 inh-1 54 | STAT3 inh-2 inactive | NFkB inh 2 13 | STAT1 inh STAT3c inactive
CC(C)OC(=O)COc1cc(O)c2c(=O)cc(-c3ccccc3)oc2c1	none (no result: MT stabilize HCS, STAT3 inh-1, STAT1 inh, STAT3 act-1)

Assay outcomes: PubChem, several laboratories
